Tested on: MS2 coat protein
Test: apparent Kd, MS2 coat protein; higher = weaker binding; RNA-MaP array; FMN 200 µM where present
Procedure, shortened: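 The titrant was SNAP-549-labelled MS2 coat protein, run from 0.7 or 1.5 nM in doubling steps to 3 µM. It was applied to designs transcribed by stalled E. coli RNA polymerase on Illumina sequencing-chip clusters, without ligand first and then with constant ligand, in 100 mM Tris-HCl pH 7.5, 80 mM KCl, 4 mM MgCl2, BSA, DTT, yeast tRNA and Tween-20. The apparent Kd is the median of filtered per-cluster binding-curve fits, with green signal normalised to red-channel RNA signal and control-cluster median Fmax.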

[1] = designed as: ON switch for flavin mononucleotide, no ligand
[2] = ligand present: flavin mononucleotide, designed as: ON switch for flavin mononucleotide
[3] = designed as: OFF switch for flavin mononucleotide, no ligand
[4] = ligand present: flavin mononucleotide, designed as: OFF switch for flavin mononucleotide

Row | Sequence | apparent Kd [1] [nM] | apparent Kd [2] [nM] | apparent Kd [3] [nM] | apparent Kd [4] [nM]
1 | UGGUACUAGGGAGGAUAUCGGAAGAUACAUGAGGAUCACCCAUGUUUAAGAAUGCCGAGAGGCAACUAGAAGGCCCUAGUACCU | 6.64 | 6.13 |  | 
2 | UGGUACUAGGGAGGAUAUGGGAAGAAACAUGAGGAUCACCCAUGUUUAAGAAUGCCGAGAGGCAACUAGAAGGCCCUAGUACCU | 9.75 | 4.99 |  | 
3 | UGGUACUAGGGAGGAUAUGGGAAGACACAUGAGGAUCACCCAUGUUUAAGAAUGCCGAGAGGCAACUAGAAGGCCCUAGUACCU | 71.9 | 7.95 |  | 
4 | UGGUACUAGGGAGGAUAUGGGAAGAUACAUGAGGAUCACCCAUGUUUAAGAAUGCCGAAAGGCAACUAGAAGGCCCUAGUACCU | 430 | 19.9 |  | 
5 | UGGUACUAGGGAGGAUAUGGGAAGAUACAUGAGGAUCACCCAUGUUUAAGAAUGCCGAGAGGCACCUAGAAGGCCCUAGUACCU | 21.1 | 5.36 |  | 
6 | UGGUACUAGGGAGGAUAUGGGAGGAUACAUGAGGAUCACCCAUGUUUAAGAAUGCCGAGAGGCAACUAGAAGGCCCUAGUACCU | 919 | 63.7 |  | 
7 | UGGUGAAGUGUAGGAUAUGGAGAUGGGUUUUGGCCAGAAGGACAUGAGGAUCACCCAUGUGGUAGAGGGUUGGUGGUAGCUCCU |  |  | 36.2 | 31.7
8 | UGGUUGGGAGGAUAUCCAAUAUAUGACAUGAGGAUCACCCAUGUUUCCACUCGUACCUCCGGAGAAGGCCCUUCCA |  |  | 23.1 | 22
9 | UGGUUGGGAGGAUAUCCAAUAUAUGACAUGAGGAUCACCCAUGUUUCCACUCGUACCUCCGGAGAAGGCCCUUCCC |  |  | 21.7 | 20.7
10 | UGGUUGUGAGGAUAUACGUUUUUUAACUCUUGUUUUAUACUGUAGAAGGCACAUGAGGAUCACCCAUGUUACGU |  |  | 22.4 | 26
11 | UGUAGGAGCAGAGGAUAUUACAUGAGGAUCACCCAUGUAUGAACCAAUAGCUGGAAACAGCAAUGUAAGAAGGCUGCUCCGACA |  |  | 12.2 | 187
12 | UGUAUGGACAGAGGAUAUACCGAUAGGAUCUACUAUCGAACAAUUCUCACAUGAGGAUCACCCAUGUAGAAGGCUGUCCAUACU |  |  | 16 | 29.5
13 | UGUAUUAACGGAGGAUAUCGAUAUCAAACAUGAGGAUCACCCAUGUUGAGGAUCACCCAUGUCCAUGAGAAGGCUGGCGUACUU | 20.8 | 20.6 |  | 
14 | UGUCAUAUAUAGAAGGGUAGUAGGGUUUUACAUGAGGAUCACCCAUGUAUUAUAGGAUAUGUGUAAAGUUAUUAUUAAAGUAAA |  |  | 29.1 | 21.5
15 | UGUCCAUAGCAGAAGGACAUGAGGAUCACCCAUGUAAUCAUACAAAUAAAUGUAGGAUAUGCUAUGGACUAAGAGCGAAAGCUC |  |  | 6.24 | 7.26
16 | UGUCCGAGCAGAGGAUAUUACAUGAGGAUCACCCAUGUAUGAACCAAUAGCUGGAAACAGCAAUGUAAGAAGGCUGCUCCGACA |  |  | 12.2 | 155
17 | UGUCGGAGCAGAGGAUAUAACAUGAGGAUCACCCAUGUAUGAACCAAUAGCUGGAAACAGCAAUGUAAGAAGGCUGCUCCGACA |  |  | 5.8 | 6.69
18 | UGUCGGAGCAGAGGAUAUUACAUGAGGAUCACCCAUGUAAAUGGAAUAAGCUGGAAACAGCAAUGUAAGAAGGCUGCUCCGACA |  |  | 70.2 | 619
19 | UGUCGGAGCAGAGGAUAUUACAUGAGGAUCACCCAUGUAUGAACCAAUAGCUGGAAACAACAAUGUAAGAAGGCUGCUCCGACA |  |  | 7.22 | 38.8
20 | UGUCGGAGCAGAGGAUAUUACAUGAGGAUCACCCAUGUAUGAACCAAUAGCUGGAAACAGCAAUGUAAGAAGGCCGCUCCGACA |  |  | 5.82 | 28.5
21 | UGUCGGAGCAGAGGAUAUUACAUGAGGAUCACCCAUGUAUGAACCAAUAGCUGGAAACAGCAAUGUAAGAAGGCUGCUACGACA |  |  | 12.2 | 153
22 | UGUCGGAGCAGAGGAUAUUACAUGAGGAUCACCCAUGUAUGAACCAAUAGCUGGAAACAGCAAUGUAAGAAGGCUGCUCCGACU |  |  | 13 | 174
23 | UGUCGGAGCAGAGGAUAUUACAUGAGGAUCACCCAUGUAUGAACCAAUAGCUGGAAACAGCAAUGUUAGAAGGCUGCUCCGACA |  |  | 5.23 | 6.86
24 | UGUCGGAGCAGAGGAUAUUACAUGAGGAUCACCCAUGUAUGAACCAAUAGCUGGAAACAGCAUUGUAAGAAGGCUGCUCCGACA |  |  | 4.75 | 12.1
25 | UGUCGGAGCAGAGGAUAUUACAUGAGGAUCACCCAUGUAUGAACUAAUAGCUGGAAACAGCAAUGUAAGAAGGCUGCUCCGACA |  |  | 6.27 | 17.9
26 | UGUCGGAGCAGAGGAUAUUACAUGAGGAUCACCCAUGUAUGAAGCAAUAGCUGGAAACAGCAAUGUAAGAAGGCUGCUCCGACA |  |  | 5.7 | 7
27 | UGUCGGAGCAGAGGAUAUUACAUGAGGAUCACCCAUGUUUGAACCAAUAGCUGGAAACAGCAAUGUAAGAAGGCUGCUCCGACA |  |  | 91.2 | 242

Row | Sequence | apparent Kd [1] [nM] | apparent Kd [2] [nM] | apparent Kd [3] [nM] | apparent Kd [4] [nM]
28 | UGUGCAGAAGGAUAUGCGUAAGCUCGGUGACGAGCAGGUCUACAUGAGGAUCACCCAUGUAGAAGGUCUGUACU |  |  | 16.8 | 17.9
29 | UGUGCAGAAGGAUAUGCGUAAUGGCCGUGAGGCCUAGAUCUACAUGAGGAUCACCCAUGUAGAAGGUCUGUACU |  |  | 16.6 | 16.4
30 | UGUGCGUAUGUGAGGAUAUGCUGGUCCUUGGAUCGGCAGAAGGCACAUGAGGAUCACCCAUGUGGUGUCGUACC |  |  | 161 | 40.4
31 | UGUGCGUAUGUGAGGAUAUGCUGGUCCUUGGCUCGGCAGAAGGCACAUGAGGAUCACCCAUGUGGUGUCGUACU |  |  | 108 | 104
32 | UGUGCGUUGAUCUUCGAUCGGAGUACAUGAGGAUCACCCAUGUAGGAUAUUCAAAGACGCAGAUAGAAGAAGGACAUAGGUUUC |  |  | 10.1 | 11.1
33 | UGUGCGUUGAUCUUCGAUCGUUGUACAUGAGGAUCACCCAUGUAGGAUAUUCUAAGACGCAGAUAGGAGAAGGACAUUGGUUUU |  |  | 10.1 | 17.6
34 | UGUGGGUCAGGAUAUUCUAUUUAUUACAUGAGGAUCACCCAUGUGAAUGGACAAGGGUGUGAAGAAGGGACUUGUG |  |  | 876 | 495
35 | UGUGUGUGGCAGGAUAUGCCGGUCGUAGGACGGGUAGAAGGGUCUACAUGAGGAUCACCCAUGUGGCCGGUUGG |  |  | 19.2 | 18.5
36 | UGUGUGUGGCAGGAUAUGCCGGUCGUUGGACGGGUAGAAGGGUCUACAUGAGGAUCACCCAUGUGGCCGGUUGG |  |  | 18.4 | 20.2
37 | UGUUAAUAUCGAGGAUAUGUCUAGACACAUGAGGAUCACCCAUGUAUGUGUAUAGAAGGCGAUAUUAACAGCAUGUUACAUGCA | 36.9 | 16.9 |  | 
38 | UGUUACUAGUAAGGAUAUACUUGCGAUUAGCUUGUAGAAGGUACAGUCUUUUGUAUAACAUGUUUACAUGAGGAUCACCCAUGU | 10.7 | 8.69 |  | 
39 | UGUUCUAUGUAGAAGGCCCAUAUCUGUAUUUAGGGAGGAUAUACAUGAGGAUCACCCAUGUGUAGAGCUGGUGGACUGGUCAGC |  |  | 13.6 | 38.9
40 | UGUUGAUAGCAGAAGGACAUGAGGAUCACCCAUGUAAGGAUACAAAUAUAUGUAGGAUAUGCUAUUGACUAAGAGUGAGCGUUC |  |  | 8.55 | 18.9
41 | UGUUGUAUUACAGGAUAUCUAGUAUUUUUAUAUAGAGAAGGGUAUUCACAUGAGGAUCACCCAUGUAUAUACGAGGAAGUUGUG | 30.3 | 32.2 |  | 
42 | UGUUGUAUUACAGGAUAUCUAGUAUUUUUUUUUAGAGAAGGGUAUUCACAUGAGGAUCACCCAUGUAUAUACGAGGAAGUUGUG | 67.1 | 71.1 |  | 
43 | UGUUGUAUUACAGGAUAUCUAUUAGUUUAAUUUAGAGAAGGGUAUUCACAUGAGGAUCACCCAUGUAUAUACGAGGAAGUUGUG | 53 | 62.2 |  | 
44 | UGUUGUAUUACAGGAUAUCUAUUAGUUUUAUUUAGAGAAGGGUAUUCACAUGAGGAUCACCCAUGUAUAUACGAGGAAGUUGUG | 57.8 | 60.3 |  | 
45 | UGUUGUAUUACAGGAUAUCUAUUAUUUUAAUUUAGAGAAGGGUAUUCACAUGAGGAUCACCCAUGUAUAUACGAGGAAGUUGUG | 52.9 | 57.2 |  | 
46 | UGUUUGCGGCAGGAUAUCCAUCCGCGGUGUGGUGGAGAAGGGCUGACAUGAGGAUCACCCAUGUGCGUCCUGUA |  |  | 19.4 | 27.5
47 | UGUUUUCGAGGAUAUACAUGAGGAUCACCCAUGUGGAUUCACACUGACAGUUCCUUUUGUAGAAGGUGAUAGGC |  |  | 124 | 170
48 | UUAAAUCAUGUAGGAUAUGCAUGGCGAAGCUACGCAGAAGGACAUGAGGAUCACCCAUGUCUCUCCGUCUGCGUACAGACGGAG |  |  | 24.6 | 155
49 | UUAAAUCAUGUAGGAUAUGCAUGGCGAAGCUACGCAGAAGGACAUGAGGAUCACCCAUGUUAUAGCGUCCGAUUAAGGAUGCAA |  |  | 91.9 | 216
50 | UUAAAUCAUGUAGGAUAUGCAUGGCGAAGCUACGCAGAAGGACAUGAGGAUCACCCAUGUUCUAGCUACCGAGAACGGUGGCAA |  |  | 19.1 | 74.1
51 | UUAACUCAUGUAGGAUAUGCAUGGCGAAGCUACGCAGAAGGACAUGAGGAUCACCCAUGUUCUAGCGUCUGAGAACAGAUGCAA |  |  | 49.2 | 400
52 | UUAAGGGACUGAGGAUAUACAUGAAUUAUUUUUGUAGAAGGCAGAUUGUUAGUUUAUUCACUAUACAUGAGGAUCACCCAUGUU |  |  | 27.4 | 20.1
53 | UUAAUAAAGUAAGGAUAUACAUGAGGAUCUCUCGUAGAAGGUACUAUACAUGAGGAUCACCCAUGUGCCGGUCCGUAGACUGGA | 387 | 796 |  | 
54 | UUAAUAAUACAAGGAUAUCUAUUGUUCUUAAGACAUACAUGAGGAUCACCCAUGUUAAUAUAUGUAGAGAAGGUGUAUUUUCAG | 30.5 | 22.9 |  | 

— the EternaBench riboswitch data
